The values that follow come from ChEMBL document CHEMBL1122219, “Synthesis and antiviral activity of water-soluble esters of acyclovir [9-[(2-hydroxyethoxy)methyl]guanine]” (1983).

Holding throughout (type): functional
The species entered for assay [1] is Oryctolagus cuniculus. Put plainly: Minimum inhibitory concentration required to reduce virus induced cytopathogenicity in primary rabbit kidney cell cultures by 50% against Vaccinia virus. In general terms: Cytopathic effects are the visible damage that an infection or toxin causes in cultured cells.
Assay [2] is filed under the species Oryctolagus cuniculus. Put plainly: Minimum inhibitory concentration required to reduce virus induced cytopathogenicity in primary rabbit kidney cell cultures by 50% against HSV-2 (196). In a few lines:
(§1)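 Primary rabbit kidney cell cultures infected with HSV-1 strains KOS, McIntyre or F, or HSV-2 strains Lyons, G or 196. Antiviral assays ran 3–4 days, with inhibition of virus-induced cytopathogenicity as the read-out. Cytotoxicity was checked as microscopically visible change in normal cell morphology, up to 400 µg/mL.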

The species named for assay [3] is Oryctolagus cuniculus. Put plainly: Minimum inhibitory concentration required to reduce virus induced cytopathogenicity in primary rabbit kidney cell cultures by 50% against HSV-1 (McIntyre). The essentials: as §1
For assay [4], the species on record is Oryctolagus cuniculus. Description: Minimum inhibitory concentration required to reduce virus induced cytopathogenicity in primary rabbit kidney cell cultures by 50% against Vesicular stomatitis virus.
Assay [5] is filed under the species Oryctolagus cuniculus. Description: Minimum inhibitory concentration required to reduce virus induced cytopathogenicity in primary rabbit kidney cell cultures by 50% against HSV-2 (G). In a few lines:
as §1

For assay [6], the species on record is Oryctolagus cuniculus. Description: Minimum inhibitory concentration required to reduce virus induced cytopathogenicity in primary rabbit kidney cell cultures by 50% against HSV-1 (F). In a few lines:
as §1

Assay [7] is filed under the species Oryctolagus cuniculus. Description: Minimum inhibitory concentration required to reduce virus induced cytopathogenicity in primary rabbit kidney cell cultures by 50% against HSV-2 ([…]). The essentials: as §1
The species entered for assay [8] is Oryctolagus cuniculus. Description: Minimum inhibitory concentration required to reduce virus induced cytopathogenicity in primary rabbit kidney cell cultures by 50% against HSV-1 ((KOS). The essentials:
as §1

In brackets after ≈: the same amount, converted by molar mass.

With `Nc1nc2c(ncn2COCCO)c(=O)[nH]1` [ACYCLOVIR], the MIC was 80 µg/mL (≈ 355 µM) in the assay listed under Oryctolagus cuniculus [1]; 0.06 µg/mL (≈ 0.266 µM) in the assay filed under Oryctolagus cuniculus [2]; 0.1 µg/mL (≈ 0.444 µM) in the assay listed under Oryctolagus cuniculus [3]; more than 400 µg/mL in the assay filed under Oryctolagus cuniculus [4]; 0.06 µg/mL (≈ 0.266 µM) in the assay filed under Oryctolagus cuniculus [5]; 0.09 µg/mL (≈ 0.4 µM) in the assay listed under Oryctolagus cuniculus [6]. Further, the MIC in the assay filed under Oryctolagus cuniculus [7] stood at 0.04 µg/mL (≈ 0.178 µM); in the assay listed under Oryctolagus cuniculus [8] it was 0.08 µg/mL (≈ 0.355 µM).

`O=c1[nH]c(=O)n([C@H]2C[C@H](O)[C@@H](CO)O2)cc1I` [IDOXURIDINE]: the MIC is 0.1 µg/mL (≈ 0.282 µM) in the assay listed under Oryctolagus cuniculus [1]; 0.4 µg/mL (≈ 1.13 µM) in the assay listed under Oryctolagus cuniculus [2]; 0.2 µg/mL (≈ 0.565 µM) in the assay listed under Oryctolagus cuniculus [3]; more than 400 µg/mL in the assay listed under Oryctolagus cuniculus [4]; 0.2 µg/mL (≈ 0.565 µM) in the assay filed under Oryctolagus cuniculus [5]; 0.15 µg/mL (≈ 0.424 µM) in the assay filed under Oryctolagus cuniculus [6]. The results for the MIC in the assay listed under Oryctolagus cuniculus [7] and in the assay listed under Oryctolagus cuniculus [8] were 0.2 µg/mL (≈ 0.565 µM) and 0.15 µg/mL (≈ 0.424 µM), respectively.

On to `[N-]=[N+]=NCC(=O)OCCOCn1cnc2c(O)nc(N)nc21`, for which the MIC in the assay listed under Oryctolagus cuniculus [1] worked out at 150 µg/mL (≈ 487 µM); in the assay listed under Oryctolagus cuniculus [2] it was 0.07 µg/mL (≈ 0.227 µM); in the assay listed under Oryctolagus cuniculus [3], 0.1 µg/mL (≈ 0.324 µM); in the assay listed under Oryctolagus cuniculus [5], 0.07 µg/mL (≈ 0.227 µM); in the assay listed under Oryctolagus cuniculus [6] it was 0.1 µg/mL (≈ 0.324 µM); in the assay listed under Oryctolagus cuniculus [7] it was 0.04 µg/mL (≈ 0.13 µM). In the assay listed under Oryctolagus cuniculus [8], this compound came in with an MIC of 0.1 µg/mL (≈ 0.324 µM).

As to `Cl.NCC(=O)OCCOCn1cnc2c(O)nc(N)nc21`, the MIC in the assay listed under Oryctolagus cuniculus [1] is 125 µg/mL; in the assay listed under Oryctolagus cuniculus [2], 0.07 µg/mL; in the assay listed under Oryctolagus cuniculus [3], 0.1 µg/mL; in the assay listed under Oryctolagus cuniculus [4], more than 400 µg/mL; in the assay filed under Oryctolagus cuniculus [5], 0.08 µg/mL; in the assay filed under Oryctolagus cuniculus [6] it was 0.1 µg/mL. Besides, the figures for the MIC in the assay filed under Oryctolagus cuniculus [7] and in the assay listed under Oryctolagus cuniculus [8] were 0.04 µg/mL and 0.1 µg/mL, respectively.

On to `O=c1[nH]c(=O)n([C@H]2C[C@H](O)[C@@H](CO)O2)cc1/C=C/Br` [BRIVUDINE], for which the MIC in the assay filed under Oryctolagus cuniculus [1] was 4 µg/mL (≈ 12 µM); in the assay listed under Oryctolagus cuniculus [2], 4 µg/mL (≈ 12 µM); in the assay filed under Oryctolagus cuniculus [3], 0.01 µg/mL (≈ 0.03 µM); in the assay filed under Oryctolagus cuniculus [4], more than 400 µg/mL; in the assay filed under Oryctolagus cuniculus [5], 0.8 µg/mL (≈ 2.4 µM); in the assay listed under Oryctolagus cuniculus [6], 0.01 µg/mL (≈ 0.03 µM). Also, the MIC in the assay listed under Oryctolagus cuniculus [7] amounted to 1 µg/mL (≈ 3 µM); in the assay listed under Oryctolagus cuniculus [8] it was 0.01 µg/mL (≈ 0.03 µM).

Consider `Nc1nc(O)c2ncn(COCCOC(=O)CCC(=O)[O-])c2n1.[Na+]`, for which the MIC was more than 400 µg/mL in the assay listed under Oryctolagus cuniculus [1]; 0.4 µg/mL in the assay listed under Oryctolagus cuniculus [2]; 0.5 µg/mL in the assay filed under Oryctolagus cuniculus [3]; more than 400 µg/mL in the assay filed under Oryctolagus cuniculus [4]; 0.8 µg/mL in the assay listed under Oryctolagus cuniculus [5]; 0.7 µg/mL in the assay filed under Oryctolagus cuniculus [6]. In addition, the figures for the MIC in the assay filed under Oryctolagus cuniculus [7] and in the assay listed under Oryctolagus cuniculus [8] were 0.5 µg/mL and 0.7 µg/mL, respectively.

`Cl.NCCC(=O)OCCOCn1cnc2c(O)nc(N)nc21`: the MIC in the assay listed under Oryctolagus cuniculus [1] was 100 µg/mL; in the assay listed under Oryctolagus cuniculus [2], 0.1 µg/mL; in the assay listed under Oryctolagus cuniculus [3] it was 0.4 µg/mL; in the assay filed under Oryctolagus cuniculus [4], more than 400 µg/mL; in the assay listed under Oryctolagus cuniculus [5], 0.15 µg/mL; in the assay listed under Oryctolagus cuniculus [6], 0.5 µg/mL. Also, the figures for the MIC in the assay listed under Oryctolagus cuniculus [7] and in the assay listed under Oryctolagus cuniculus [8] were 0.1 µg/mL and 0.2 µg/mL, respectively.

`CC(N)C(=O)OCCOCn1cnc2c(O)nc(N)nc21.Cl` (stereo not drawn): the MIC was 70 µg/mL in the assay listed under Oryctolagus cuniculus [1]; 0.1 µg/mL in the assay listed under Oryctolagus cuniculus [2]; 0.4 µg/mL in the assay filed under Oryctolagus cuniculus [3]; more than 400 µg/mL in the assay listed under Oryctolagus cuniculus [4]; 0.2 µg/mL in the assay filed under Oryctolagus cuniculus [5]; 0.4 µg/mL in the assay listed under Oryctolagus cuniculus [6]. Further, the results for the MIC in the assay filed under Oryctolagus cuniculus [7] and in the assay listed under Oryctolagus cuniculus [8] were 0.07 µg/mL and 0.4 µg/mL, respectively.
